Experimental data: ChEMBL document CHEMBL1154711, “Original quinazoline derivatives displaying antiplasmodial properties” (Eur J Med Chem, 2010)

Experiments:
[1] = test system: K562; experiment: Cytotoxicity against human K562 cells after 72 hrs by flow cytometry; assay type: functional, cell-based
Procedure, shortened: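 Cells were treated with a concentration range for 72 h at 37 °C, 6% CO2, with solvent and doxorubicin controls, and wells were checked for precipitate. Cells were stained with propidium iodide and live cells counted by flow cytometry. IC50 is the concentration giving a 50% decrease in proliferation versus control, from nonlinear regression of dose–response curves, mean of three independent experiments.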

[2] = test system: Plasmodium falciparum; experiment: Antiplasmodial activity against chloroquine-resistant Plasmodium falciparum W2 infected in human erythrocyte after 48 hrs by flow cytometry; assay type: functional, organism-based
Procedure, shortened: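 W2 strain (chloroquine-, pyrimethamine- and proguanil-resistant) kept in RPMI 1640 with 25 mM HEPES, 25 mM NaHCO3 and 10% A+ human serum. Cultures held at 37 °C under 10% O2, 6% CO2, 84% N2. Assay wells at 2% haematocrit; compounds added in DMSO or water. Incubated 48 h with no medium change. Infected erythrocytes counted by hydroethidine flow cytometry. IC50 taken from three independent experiments.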

[3] = test system: HepG2; experiment: Cytotoxicity against human HepG2 cells after 72 hrs by MTT assay; assay type: cell-based
Procedure, shortened: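 Cells in RPMI with 10% FBS, glutamine and penicillin/streptomycin were grown 24 h at 37 °C, 6% CO2, then exposed to a concentration range for 72 h. Wells were checked microscopically for precipitate. MTT (5 mg/mL in PBS) was added in serum-free medium for 2 h, formazan dissolved in DMSO, and absorbance read at 570 nm (630 nm reference). Viability is % of untreated control; the 50% cytotoxic concentration comes from the dose–response curve, mean of three experiments.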

[4] = Selectivity index, ratio of IC50 for human HepG2 cells to IC50 for chloroquine-resistant Plasmodium falciparum W2
[5] = Selectivity index, ratio of IC50 for human K562 cells to IC50 for chloroquine-resistant Plasmodium falciparum W2
[6] = test system: Toxoplasma gondii; experiment: Antitoxoplasmic activity against Toxoplasma gondii PRU-betaGal tachyzoite after 96 hrs by colorimetric microtiter assay; assay type: functional, organism-based
Procedure, shortened: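 Confluent HFF monolayers (10⁴ cells seeded per well) in phenol red-free RPMI 1640 with 10% FCS and glutamine/penicillin–streptomycin were infected with 2×10³ tachyzoites per well for 3 h at 37 °C, 6% CO2. Compounds in DMSO (<0.5% v/v) were added in triplicate for 96 h. CPRG was then added for 24 h and β-galactosidase read at 570/630 nm, blanked on uninfected wells. IC50 from three independent experiments.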

[7] = test system: Leishmania donovani; experiment: Antileishmanial activity against GFP-transfected Leishmania donovani HOM/IN/01/2001 promastigotes after 72 hrs; assay type: functional, organism-based; conditions: HOM/IN/01/2001, 72 h
Procedure, shortened: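 GFP-expressing promastigotes at 10⁵ parasites/mL in medium with 10% FCS and G418, exposed in duplicate to a concentration range of compounds in DMSO (final <0.5% v/v) for 72 h at 27 °C. DMSO and amphotericin B controls were included. Growth was read by flow cytometry (488 nm argon laser, green FL1 fluorescence). The IC50 is the 50% growth decrease, from three independent experiments.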

[8] = Homo sapiens, K562, 72 h, read-out: IC50
[9] = Plasmodium falciparum, W2, 48 h, read-out: IC50
[10] = Homo sapiens, HepG2, 72 h, read-out: IC50

SMILES	IC50 [1, 8]	IC50 [2, 9]	IC50 [3, 10]	Ratio IC50 [4]	Ratio IC50 [5]	IC50 [6]	IC50 [7]	IC50 ([1]; k562)	IC50 [2]	IC50 ([3]; hepg2)
Cc1ccc(S(=O)(=O)Cc2nc(Nc3ccccc3Cl)c3ccccc3n2)cc1	24 µM	14 µM	> 50 µM	>3.6	1.7	–	–	–	–	–
Cc1ccc(S(=O)(=O)Cc2nc(Nc3ccc(F)cc3)c3cc([N+](=O)[O-])ccc3n2)cc1	> 125 µM	2.2 µM	> 50 µM	>23	>57	> 25 µM	> 25 µM	–	–	–
CC(C)=Cc1nc(Nc2cccc(Br)c2)c2cc([N+](=O)[O-])ccc2n1	> 62 µM	7.5 µM	> 15 µM	>2	>8	–	–	–	–	–
Cc1ccc(S(=O)(=O)Cc2nc(Nc3cccc(Br)c3)c3cc([N+](=O)[O-])ccc3n2)cc1	–	–	–	–	–	–	–	ND(Insoluble)	ND(Insoluble)	ND(Insoluble)
CC(C)=Cc1nc(Nc2ccccc2)c2cc([N+](=O)[O-])ccc2n1	> 125 µM	17 µM	50 µM	2.9	>7	–	–	–	–	–
Cc1ccc(S(=O)(=O)Cc2nc(Nc3cccc(C(F)(F)F)c3)c3cc([N+](=O)[O-])ccc3n2)cc1	> 125 µM	0.95 µM	> 100 µM	>105	>131	> 25 µM	24 µM	–	–	–
Cc1ccc(S(=O)(=O)Cc2nc(Nc3cccc(C(F)(F)F)c3)c3ccccc3n2)cc1	> 25 µM	15 µM	> 25 µM	>1.7	>1.7	–	–	–	–	–
CC(C)=Cc1nc(Nc2cccc(C(F)(F)F)c2)c2cc([N+](=O)[O-])ccc2n1	> 125 µM	3.2 µM	> 100 µM	31.3	>39	–	–	–	–	–
Cc1ccc(S(=O)(=O)Cc2nc(Nc3ccccc3)c3ccccc3n2)cc1	–	–	–	–	–	–	–	ND(Insoluble)	ND(Insoluble)	ND(Insoluble)
Cc1ccc(S(=O)(=O)Cc2nc(Nc3cccc(Cl)c3)c3cc([N+](=O)[O-])ccc3n2)cc1	> 125 µM	1.3 µM	> 100 µM	>77	>96	> 25 µM	11 µM	–	–	–
Cc1ccc(S(=O)(=O)Cc2nc(Nc3cccc(Br)c3)c3ccccc3n2)cc1	> 15 µM	13 µM	> 15 µM	>1.2	>1.2	–	–	–	–	–
Cc1ccc(S(=O)(=O)Cc2nc(Nc3ccccc3)c3cc([N+](=O)[O-])ccc3n2)cc1	> 125 µM	5 µM	> 25 µM	>5	>25	–	–	–	–	–
Cc1ccc(S(=O)(=O)Cc2nc(Nc3ccc(F)cc3)c3ccccc3n2)cc1	> 20 µM	20 µM	> 15 µM	>0.75	>1	–	–	–	–	–
CC(C)=Cc1nc(Nc2ccc(F)cc2)c2cc([N+](=O)[O-])ccc2n1	> 62 µM	5.6 µM	27 µM	4.8	>11	–	–	–	–	–
C[C@@H]1[C@H](O)[C@@H](C)/C=C/C=C/C=C/C=C/C=C/C=C/C=C/[C@H](O[C@@H]2O[C@H](C)[C@@H](O)[C@H](N)[C@@H]2O)C[C@@H]2O[C@](O)(C[C@@H](O)C[C@@H](O)[C@H](O)CC[C@@H](O)C[C@@H](O)CC(=O)O[C@H]1C)C[C@H](O)[C@H]2C(=O)O [AMPHOTERICIN B]	–	–	–	–	–	–	0.06 µM	–	–	–
COc1cccc2c1C(=O)c1c(O)c3c(c(O)c1C2=O)C[C@@](O)(C(=O)CO)C[C@@H]3O[C@H]1C[C@H](N)[C@H](O)[C@H](C)O1 [DOXORUBICIN]	–	–	0.2 µM	–	–	–	–	–	–	–
C[C@H]1c2cccc(O)c2C(=O)C2=C(O)[C@]3(O)C(=O)C(C(N)=O)=C(O)[C@@H](N(C)C)[C@@H]3[C@@H](O)[C@@H]21.O [DOXYCYCLINE]	–	–	–	3.1	2.3	–	–	–	–	–
CCc1nc(N)nc(N)c1-c1ccc(Cl)cc1 [PYRIMETHAMINE]	–	–	–	–	–	1.5 µM	–	–	–	–
